Publication PMC7787347 (Journal of medicinal chemistry, 2018)
Entries after “also recorded” stand apart in the source; their conditions may differ.

Tests used:
SW480 = details: read-out: MTs IC50 ± SD SW480; Wnt/β-catenin hyperactive, 72 h; cited from earlier work
HCT116 = details: read-out: MTs IC50 ± SD HCT116; Wnt/β-catenin hyperactive, 72 h; cited from earlier work
MDA-MB-231 = details: read-out: MTs IC50 ± SD MDA-MB-231; Wnt/β-catenin hyperactive, 72 h; cited from earlier work
A549 = details: read-out: MTs IC50 ± SD normal Wnt A549, 72 h; cited from earlier work
MDA-MB-231 cells = details: cited from earlier work
β-catenin = details: in words; cited from earlier work
BCL9 HD2 domain = details: in words; cited from earlier work
[1] = system: Axin2, LEF1, cyclin D1 mRNA in SW480 cells; experiment: qPCR of Wnt target gene mRNA expression; type: cell-based, human; details: 24 h, in words
[2] = system: cyclin D1, c-myc, active β-catenin (ABC), total β-catenin in SW480 cells; experiment: Western blot of protein expression; type: cell-based; details: 24 h, in words
β-catenin/BCL9 PPI = molecular target: T1, β-catenin/BCL9 PPI (Homo sapiens, UniProt P35222); experiment: AlphaScreen competitive inhibition assay, β-catenin/BCL9 PPI; type: binding; details: in words
T1 sequence (P35222 1-781): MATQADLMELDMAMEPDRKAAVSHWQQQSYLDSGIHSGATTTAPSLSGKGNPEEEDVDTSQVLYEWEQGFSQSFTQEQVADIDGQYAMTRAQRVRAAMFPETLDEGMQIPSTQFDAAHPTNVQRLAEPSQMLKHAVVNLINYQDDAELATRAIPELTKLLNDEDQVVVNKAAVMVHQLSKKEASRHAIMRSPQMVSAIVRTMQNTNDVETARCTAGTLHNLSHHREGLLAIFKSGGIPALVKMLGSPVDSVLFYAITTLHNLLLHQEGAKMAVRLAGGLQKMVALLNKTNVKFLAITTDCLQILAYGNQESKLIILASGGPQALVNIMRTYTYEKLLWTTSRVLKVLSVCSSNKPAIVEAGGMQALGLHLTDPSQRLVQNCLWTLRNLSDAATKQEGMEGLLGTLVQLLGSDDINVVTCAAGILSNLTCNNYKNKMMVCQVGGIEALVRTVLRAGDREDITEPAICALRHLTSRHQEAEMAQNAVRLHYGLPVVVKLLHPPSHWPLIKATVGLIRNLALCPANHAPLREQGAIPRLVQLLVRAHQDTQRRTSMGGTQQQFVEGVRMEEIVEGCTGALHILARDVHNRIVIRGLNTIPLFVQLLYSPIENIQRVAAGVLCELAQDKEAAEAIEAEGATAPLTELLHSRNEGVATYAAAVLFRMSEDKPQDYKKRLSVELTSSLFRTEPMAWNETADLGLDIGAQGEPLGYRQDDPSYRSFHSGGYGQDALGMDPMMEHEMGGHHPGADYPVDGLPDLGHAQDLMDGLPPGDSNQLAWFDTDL

β-catenin/E-cadherin PPI = molecular target: T2, β-catenin/E-cadherin PPI (Homo sapiens, UniProt P35222); experiment: AlphaScreen selectivity assay, β-catenin/E-cadherin PPI; type: binding; details: for selectivity of BCL9/cadherin: ratio of Ki β-catenin/E-cadherin over Ki β-catenin/BCL9
T2 sequence (P35222 1-781): T1 sequence (P35222 1-781)

SW480 cells = experiment: LDH release cytotoxicity assay; type: cell-based; details: 4 h incubation, in words
Summary of the method: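 SW480 cells were seeded at 2 × 10^4 cells/well, held overnight at 37 °C, then exposed to various concentrations of test compound for 4 h. The culture supernatant was reacted with the commercial LDH kit reagents and read at 490 nm. Percent cytotoxicity was calculated from experimental, background and maximum LDH release. Run in triplicate.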

[3] = system: FOPFlash luciferase reporter (three mutant Tcf4 binding sites) in β-catenin activated HEK293 cells; experiment: FOPFlash luciferase reporter assay; type: cell-based; details: in words; for effect on FOPFlash luciferase reporter activity: β-catenin activated HEK293 cells
HCT116 cells = experiment: Cell-bound; type: in vitro ADME; details: 5 mL DMEM with 10% FBS
[4] = system: full-length β-catenin/full-length BCL9 PPI in HCT116 cell lysates; experiment: Co-IP in cell lysates; type: cell-based; details: 4 h incubation with HCT116 cell lysates, in words
[5] = system: β-catenin/BCL9 PPI in HCT116 cells; experiment: Co-IP in whole cells; type: cell-based; details: 24 h, in words
BCL9 (Homo sapiens) = BCL9 (Homo sapiens) (UniProt O00512); details: cited from earlier work
Chain of BCL9 (Homo sapiens) (O00512 whole entry): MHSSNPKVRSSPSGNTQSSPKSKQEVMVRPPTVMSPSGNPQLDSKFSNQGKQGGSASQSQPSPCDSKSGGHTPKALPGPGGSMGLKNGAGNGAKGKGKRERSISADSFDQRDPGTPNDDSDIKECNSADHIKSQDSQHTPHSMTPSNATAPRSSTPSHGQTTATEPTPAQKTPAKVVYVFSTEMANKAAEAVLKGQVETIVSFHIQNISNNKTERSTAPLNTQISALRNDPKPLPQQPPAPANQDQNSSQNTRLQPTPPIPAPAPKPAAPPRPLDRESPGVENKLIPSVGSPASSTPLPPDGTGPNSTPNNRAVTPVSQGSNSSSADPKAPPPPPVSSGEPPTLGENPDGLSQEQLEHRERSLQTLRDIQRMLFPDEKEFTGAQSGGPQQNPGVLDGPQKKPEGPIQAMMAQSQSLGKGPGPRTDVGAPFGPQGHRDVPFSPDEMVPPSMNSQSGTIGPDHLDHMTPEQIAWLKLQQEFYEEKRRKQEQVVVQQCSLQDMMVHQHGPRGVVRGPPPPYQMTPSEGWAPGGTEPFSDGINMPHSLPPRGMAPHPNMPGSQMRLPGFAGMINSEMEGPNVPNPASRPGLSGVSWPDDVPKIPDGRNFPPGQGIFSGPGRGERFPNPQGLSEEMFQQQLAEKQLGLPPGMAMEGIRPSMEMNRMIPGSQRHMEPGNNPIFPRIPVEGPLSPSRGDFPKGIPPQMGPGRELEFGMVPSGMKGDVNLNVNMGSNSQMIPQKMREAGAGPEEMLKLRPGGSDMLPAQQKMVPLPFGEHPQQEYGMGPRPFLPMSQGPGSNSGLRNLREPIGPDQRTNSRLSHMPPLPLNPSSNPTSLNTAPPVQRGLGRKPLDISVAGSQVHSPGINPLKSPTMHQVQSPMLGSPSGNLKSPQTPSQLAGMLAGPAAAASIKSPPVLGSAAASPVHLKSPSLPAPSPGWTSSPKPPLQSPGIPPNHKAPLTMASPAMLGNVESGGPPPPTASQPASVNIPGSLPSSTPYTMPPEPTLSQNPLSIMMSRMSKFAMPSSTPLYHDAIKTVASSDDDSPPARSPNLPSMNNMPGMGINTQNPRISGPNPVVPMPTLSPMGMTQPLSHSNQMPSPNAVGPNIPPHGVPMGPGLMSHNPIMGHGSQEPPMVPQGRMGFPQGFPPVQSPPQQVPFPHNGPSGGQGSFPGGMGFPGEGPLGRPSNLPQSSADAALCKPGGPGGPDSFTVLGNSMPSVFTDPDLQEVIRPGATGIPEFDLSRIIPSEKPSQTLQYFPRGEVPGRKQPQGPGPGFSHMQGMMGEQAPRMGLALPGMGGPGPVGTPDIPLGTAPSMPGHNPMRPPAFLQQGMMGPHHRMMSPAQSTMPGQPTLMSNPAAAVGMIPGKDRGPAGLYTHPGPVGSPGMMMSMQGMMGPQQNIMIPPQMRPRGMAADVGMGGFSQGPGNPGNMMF

AlphaScreen biochemical inhibitory activity compared with 1 (β-catenin/BCL9 PPI) | Ki (β-catenin/E-cadherin PPI) [µM] | selectivity of BCL9/cadherin (β-catenin/E-cadherin PPI) [fold] | Compound | mRNA expression of Wnt target genes Axin2, cyclin D1 and LEF1 [1] | mRNA expression of house-keeper gene HPRT [1] | level of E-cadherin-bound β-catenin (total β-catenin) [2] | level of the active form of β-catenin (ABC) [2] | protein expression levels of cyclin D1 and c-myc [2] | effect on FOPFlash luciferase reporter activity [3] | other results
 |  |  | Cl.Cl.O=C(Nc1ccc(O[C@H]2CCNC2)c(-c2ccc(F)cc2)c1)c1ccc(O[C@H]2CCNC2)c(-c2ccc(F)c(F)c2)c1 [Compound 1] |  |  |  |  |  |  | IC50 (SW480): 3.5 ± 0.32 µM; IC50 (HCT116): 3.1 ± 0.83 µM; IC50 (MDA-MB-231): 2300 ± 250 nM; IC50 (A549): 8.8 ± 0.62 µM; cell-bound concentration at 4 °C (MDA-MB-231 cells; 6 h incubation at 4 °C, 5 mL DMEM with 10% FBS): 1 nmol/million MDA-MB-231 cells; cell-bound concentration at 37 °C (MDA-MB-231 cells; 6 h incubation, 5 mL DMEM with 10% FBS, input concentration 2 μM): 6.7 nmol/million MDA-MB-231 cells; amount bound with the cell membrane by the nonspecific manner (MDA-MB-231 cells; MDA-MB-231 cells): 15%; binding with β-catenin in ITC (β-catenin): bind with β-catenin; binding with BCL9 HD2 domain in ITC (BCL9 HD2 domain): not the BCL9 HD2 domain
 |  |  | Cl.Cl.O=C(Nc1ccc(O[C@H]2CCNC2)c(-c2ccc(F)cc2)c1)c1ccc(O[C@H]2CCNC2)c(-c2ccc3ccsc3c2)c1 [Compound 3, 3-(Benzo[b]thiophen-6-yl)-N-(4′-fluoro-6-(((S)-pyrrolidin-3-yl)-oxy)-[1,1′-biphenyl]-3-yl)-4-(((S)-pyrrolidin-3-yl)oxy)benzamide Dihydrochloride] | dose-dependently inhibited | did not inhibit | no effect | inhibit the level of the active form of β-catenin (ABC) | significantly decreased |  | 
comparable with that of 1 |  |  | Cl.Cl.O=C(Nc1ccc(O[C@H]2CCNC2)c(-c2cccc(-c3nn[nH]n3)c2)c1)c1ccc(O[C@H]2CCNC2)c(-c2ccc(F)c(F)c2)c1 [Compound 27, 3′,4′-Difluoro-6-((S)-pyrrolidin-3-yloxy)-N-(6-((S)-pyrrolidin-3-yloxy)-3′-(2H-tetrazol-5-yl)-[1,1′-biphenyl]-3-yl)-[1,1′-biphenyl]-3-carboxamide Dihydrochloride] |  |  |  |  |  |  | 
 | > 915 | >1900 | Cl.Cl.O=C(Nc1ccc(O[C@@H]2CCNC2)c(-c2cccc(-c3nn[nH]n3)c2)c1)c1ccc(O[C@H]2CCNC2)c(-c2ccc(F)c(F)c2)c1 [Compound 29, 3′,4′-Difluoro-6-(((S)-pyrrolidin-3-yl)oxy)-N-(6-(((R)-pyrrolidin-3-yl)oxy)-3′-(2H-tetrazol-5-yl)-[1,1′-biphenyl]-3-yl)-[1,1′-biphenyl]-3-carboxamide Dihydrochloride] | dose-dependently inhibited | did not inhibit | no effect | inhibit the level of the active form of β-catenin (ABC) | significantly decreased | specific for the Wnt/β-catenin signaling pathway | cytotoxicity in LDH release assay (SW480 cells): did not exhibit cytotoxicity; also recorded: did not show cytotoxicity; effect on FOPFlash luciferase reporter activity up to 200 μM ([3]; up to the concentration of 200 μM): no effect; cell-bound concentration at 4 °C (HCT116 cells; 6 h incubation at 4 °C): 5.1 nmol/million HCT116 cells; cell-bound concentration at 37 °C (HCT116 cells; 6 h incubation, input concentration 50 μM): 6.6 nmol/million HCT116 cells; disruption of full-length β-catenin/full-length BCL9 PPI [4]: dose-dependently disrupt; disruption of β-catenin/BCL9 PPI in cells [5]: inhibited the β-catenin/BCL9 PPI in a dose-dependent manner
comparable with that of 1 | > 915 | >570 | Cl.Cl.O=C(Nc1ccc(O[C@@H]2CCNC2)c(-c2cccc(-c3nn[nH]n3)c2)c1)c1ccc(O[C@H]2CCNC2)c(-c2ccc3ccsc3c2)c1 [Compound 30, (R)-3-((5-(3-(Benzo[b]thiophen-6-yl)-4-(((S)-pyrrolidin-1-ium-3-yl)oxy)benzamido)-3′-(2H-tetrazol-5-yl)-[1,1′-biphenyl]-2-yl)oxy)-pyrrolidin-1-ium Chloride] |  |  |  |  |  | specific for the Wnt/β-catenin signaling pathway | 
 |  |  | β-catenin (from UniProt P35222) |  |  |  |  |  |  | Kd (BCL9 (Homo sapiens)): 470 nM
